Data set [1] is described as follows: Cytotoxicity against human IMR32 cells assessed as cell viability at 10 uM by MTT assay relative to control. The class given is cell-based. Conditions: imr-32, 10 µM. The method, boiled down: (§1)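 IMR-32 cells grown in MEM/F12 with 10% fetal bovine serum; viability read by MTT assay in 96-well format. Test concentrations were 1, 10 and 100 µM, each tested six times.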

The test system of data set [2] is PC-12. The experiment in a line: Neuritogenic activity in rat PC12 cells assessed as round shaped cells with no neurite outgrowth at 33 uM after 48 hrs. The class given is functional. The procedure, abridged: (§2)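 PC-12 cells on collagen (1 × 10^5 cells/mL, 4 h pre-culture) treated in duplicate for 48 h, compound delivered in MeOH (0.3% final); NGF 10 ng/mL and 0.3% MeOH controls. By phase contrast, over 300 cells or aggregates per well in six random fields classed as round with no neurite, neurite ≤ cell body, or neurite ≥ twice cell diameter; given as % of cells.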

Data set [3] has as its system PC-12. The experiment in a line: Neuritogenic activity in rat PC12 cells assessed as neurite length equal or less than cell body at 33 uM after 48 hrs. The class given is functional. The method, boiled down:
as §2

Data set [4] has as its system PC-12. The experiment in a line: Induction of neurite outgrowth in rat PC12 cells at 100 uM after 48 hrs. The format is functional. The procedure, abridged: (§3)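 PC-12 cells plated on collagen at 1 × 10^5 cells/mL and cultured 4 h. Compound added from MeOH at 3.3, 10, 33 or 100 µM (0.3% MeOH final), in duplicate, then incubated 48 h. Positive control NGF 10 ng/mL; negative control 0.3% MeOH. Over 300 cells or aggregates per well in six random fields scored by phase-contrast microscopy for neurite outgrowth.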

The test system of data set [5] is PC-12. Nature of the data set: Neuritogenic activity in rat PC12 cells assessed as neurite length twice the cell diameter or longer at 100 uM after 48 hrs. The format is functional. The method, boiled down: as §2
For data set [6], the system named is PC-12. The experiment in a line: Induction of neurite outgrowth in rat PC12 cells at 3.3 uM after 48 hrs. The class given is functional, cell-based. The procedure, abridged: as §3
Data set [7] has as its system PC-12. The experiment in a line: Induction of neurite outgrowth in rat PC12 cells at 10 uM after 48 hrs. The class given is functional, cell-based. The procedure, abridged:
as §3

In data set [8] the test system is PC-12. Nature of the data set: Neuritogenic activity in rat PC12 cells assessed as round shaped cells with no neurite outgrowth at 100 uM after 48 hrs. The format is functional. The procedure, abridged:
as §2

Data set [9] can be described thus: Cytotoxicity against human IMR32 cells assessed as cell viability at 100 uM by MTT assay relative to control. The class given is cell-based, IMR-32. Conditions: read-out: Activity. The method, boiled down:
as §1

Data set [10] in a line: Cytotoxicity against human IMR32 cells assessed as cell viability at 1 uM by MTT assay relative to control. The class given is cell-based. Conditions: imr-32, 1 µM. The procedure, abridged: as §1
Background: Formazan colour is commonly taken as a measure of viable cells.

The subject of data set [11] is PC-12. Nature of the data set: Neuritogenic activity in rat PC12 cells assessed as neurite length equal or less than cell body at 100 uM after 48 hrs. The format is functional. The method, boiled down:
as §2

In data set [12] the test system is PC-12. Nature of the data set: Induction of neurite outgrowth in rat PC12 cells at 33 uM after 48 hrs. The class given is functional. The procedure, abridged: as §3

Active and inactive are the calls of the source. The calls are words filed in the database; no cut-off is given here.

`CC[C@@H](C)C[C@@H](C)/C=C(C)/C=C/C=C/C(=O)c1c(O)c([C@]2(O)CC[C@@H](O)CC2)c[nH]c1=O` [N-DEOXYMILITARINONE A]: the Activity entry is “Not Active” in data set [1]; 88% in [2]; 12% in [3]; 51% in [4]; 21% in data set [5]; 49% in [8]. The Activity entry is listed as “Not Active” in [10], 30% in data set [11] and 12% in data set [12]. Moreover, the outcome in data set [6] and in data set [7] was inactive. Further, in data set [9], the viability at 100 µM came out at 22%.

For the origin of these results see ChEMBL document CHEMBL1157300, “(+)-N-Deoxymilitarinone A, a neuritogenic pyridone alkaloid from the insect pathogenic fungus Paecilomyces farinosus” (J Nat Prod, 2006).
